{"source": "ChEMBL document CHEMBL1153118", "about": "“Antimalarial activity of azadipeptide nitriles” (Bioorg Med Chem Lett, 2010)", "key": {"[1]": {"system": "Plasmodium falciparum", "test": "Antimalarial activity against Plasmodium falciparum Dd2 infected in erythrocytes assessed as inhibition of [3H]hypoxanthine incorporation by microbeta liquid scintillation counter", "assay_type": "functional, organism-based", "summary_of_the_method": "(§1)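 Growth inhibition was measured by a standard isotopic assay on cultured P. falciparum-infected erythrocytes, with results reported as IC50 values.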"}, "[2]": {"test": "Inhibition of Plasmodium falciparum recombinant falcipain-3 by microtiter plate spectrofluorimetry"}, "[3]": {"system": "Plasmodium falciparum", "test": "Antimalarial activity against Plasmodium falciparum 3D7 infected in erythrocytes assessed as inhibition of [3H]hypoxanthine incorporation by microbeta liquid scintillation counter", "assay_type": "functional, organism-based", "summary_of_the_method": "as §1"}, "[4]": {"test": "Inhibition of Plasmodium falciparum recombinant falcipain-2 by microtiter plate spectrofluorimetry"}, "[5]": {"biological_target": "T1, Papain (Carica papaya, UniProt P00784)", "T1 sequence (P00784 whole entry)": "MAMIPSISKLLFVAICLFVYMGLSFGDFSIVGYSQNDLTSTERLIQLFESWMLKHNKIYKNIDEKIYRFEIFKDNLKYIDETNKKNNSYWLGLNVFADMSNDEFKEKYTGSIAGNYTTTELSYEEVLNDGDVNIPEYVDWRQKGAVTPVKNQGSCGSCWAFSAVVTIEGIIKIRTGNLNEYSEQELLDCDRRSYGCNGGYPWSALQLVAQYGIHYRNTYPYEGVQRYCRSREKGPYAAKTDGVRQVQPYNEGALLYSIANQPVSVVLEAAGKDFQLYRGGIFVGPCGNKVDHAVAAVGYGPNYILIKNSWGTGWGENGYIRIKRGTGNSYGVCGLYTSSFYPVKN", "test": "Inhibition of Carica papaya papain by microtiter plate spectrofluorimetry"}}}
{"smiles": "CCCCCN(C#N)N(C)C(=O)[C@H](Cc1ccccc1)NC(=O)OCc1ccccc1", "values": [{"measurement": "IC50", "setting": "[1]", "value": 2100, "unit": "nM"}, {"measurement": "IC50", "setting": "[2]", "value": 110, "unit": "nM"}, {"measurement": "IC50", "setting": "[3]", "value": 2900, "unit": "nM"}, {"measurement": "IC50", "setting": "[4]", "value": 310, "unit": "nM"}, {"measurement": "Ki", "setting": "[5]", "value": 10, "unit": "nM"}]}
{"smiles": "C[C@@H](C#N)N(C)C(=O)[C@H](Cc1ccccc1)NC(=O)OCc1ccccc1", "values": [{"measurement": "IC50", "setting": "[1]", "value": "> 25000", "unit": "nM"}, {"measurement": "IC50", "setting": "[2]", "value": "> 50000", "unit": "nM"}, {"measurement": "IC50", "setting": "[3]", "value": "> 25000", "unit": "nM"}, {"measurement": "IC50", "setting": "[4]", "value": "> 50000", "unit": "nM"}, {"measurement": "Ki", "setting": "[5]", "value": 750000, "unit": "nM"}]}
{"smiles": "CN(C(=O)[C@H](Cc1ccccc1)NC(=O)OCc1ccccc1)N(C#N)Cc1ccccc1", "values": [{"measurement": "IC50", "setting": "[1]", "value": 7500, "unit": "nM"}, {"measurement": "IC50", "setting": "[2]", "value": 1600, "unit": "nM"}, {"measurement": "IC50", "setting": "[3]", "value": 7100, "unit": "nM"}, {"measurement": "IC50", "setting": "[4]", "value": 1000, "unit": "nM"}, {"measurement": "Ki", "setting": "[5]", "value": 42, "unit": "nM"}]}
{"smiles": "C[C@@H](C#N)NC(=O)[C@H](Cc1ccccc1)NC(=O)OCc1ccccc1", "values": [{"measurement": "IC50", "setting": "[1]", "value": "> 25000", "unit": "nM"}, {"measurement": "IC50", "setting": "[2]", "value": 16000, "unit": "nM"}, {"measurement": "IC50", "setting": "[3]", "value": "> 25000", "unit": "nM"}, {"measurement": "IC50", "setting": "[4]", "value": 28000, "unit": "nM"}, {"measurement": "Ki", "setting": "[5]", "value": 2200, "unit": "nM"}]}
{"smiles": "CN(C(=O)[C@H](Cc1ccccc1)NC(=O)OCc1ccccc1)N(C#N)CCc1ccccc1", "values": [{"measurement": "IC50", "setting": "[1]", "value": 3600, "unit": "nM"}, {"measurement": "IC50", "setting": "[2]", "value": 300, "unit": "nM"}, {"measurement": "IC50", "setting": "[3]", "value": 5300, "unit": "nM"}, {"measurement": "IC50", "setting": "[4]", "value": 430, "unit": "nM"}, {"measurement": "Ki", "setting": "[5]", "value": 6.3, "unit": "nM"}]}
{"smiles": "CC(C)C[C@H](NC(=O)OCc1ccccc1)C(=O)N(C)N(C)C#N", "values": [{"measurement": "IC50", "setting": "[1]", "value": 18000, "unit": "nM"}, {"measurement": "IC50", "setting": "[2]", "value": 1900, "unit": "nM"}, {"measurement": "IC50", "setting": "[3]", "value": 16000, "unit": "nM"}, {"measurement": "IC50", "setting": "[4]", "value": 59, "unit": "nM"}, {"measurement": "Ki", "setting": "[5]", "value": 8.2, "unit": "nM"}]}
{"smiles": "CN(C#N)N(C)C(=O)[C@H](Cc1ccccc1)NC(=O)OCc1ccccc1", "values": [{"measurement": "IC50", "setting": "[1]", "value": 15000, "unit": "nM"}, {"measurement": "IC50", "setting": "[2]", "value": 18000, "unit": "nM"}, {"measurement": "IC50", "setting": "[3]", "value": 9800, "unit": "nM"}, {"measurement": "IC50", "setting": "[4]", "value": 570, "unit": "nM"}, {"measurement": "Ki", "setting": "[5]", "value": 3.9, "unit": "nM"}]}
